Each block holds one compound with its values, some of them ahead of it.
Assays:
[1] = Tmax in HIV-1 infected patient at 500 mg, po bid on day 10 coadministered with 200 mg, po bid zidovudine by LC-MS/MS analysis; type: ADME, organism-based; details: human, in vivo
How it was run: (§1)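 Treatment-naive Hispanic HIV-1-infected adults (≥5,000 RNA copies/ml, CD4 ≥200 cells/mm3). Blood drawn after first dose on day 1 (0–12 h) and after last dose on day 10 (0–48 h) into DCF-containing EDTA tubes to block ex vivo deamination, centrifuged, plasma stored −80°C. Methanol extraction with internal standard, LC-MS/MS (linear 2–3,000 ng ml−1 for AMDX and DXG). Noncompartmental analysis assuming extravascular input; geometric means reported.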

[2] = Apparent oral clearance in HIV-1 infected patient at 500 mg, po bid on day 10 by LC-MS/MS analysis; type: ADME, organism-based; details: human, in vivo
How it was run: (§2)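 Untreated Hispanic HIV-1-infected adults (viral load ≥5,000 copies/ml, CD4 ≥200 cells/mm3). Blood was drawn into DCF-containing EDTA tubes on day 1 (0–12 h) and on day 10 (0–48 h post last dose), then stored at −80°C. Plasma was methanol-extracted with an internal standard and run by LC-MS/MS (2–3,000 ng/ml AMDX/DXG; 2–5,000 ng/ml ZDV). Noncompartmental analysis assumed extravascular input; τ = 12 h; geometric means reported; accumulation was taken as AUCτ day 10/day 1.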

[3] = Cmax in HIV-1 infected patient at 500 mg, po bid on day 1 by LC-MS/MS analysis; type: ADME, organism-based; design: dose 500 mg, route oral; details: human, in vivo; how it was run: as §2
[4] = Tmax in HIV-1 infected patient at 500 mg, po bid on day 1 by LC-MS/MS analysis; type: ADME, organism-based; details: human, in vivo; how it was run: as §1
[5] = Half life in HIV-1 infected patient at 500 mg, po bid on day 10 coadministered with 300 mg, po bid zidovudine by LC-MS/MS analysis; type: ADME, organism-based; details: human, in vivo; how it was run: as §2
[6] = Apparent oral clearance in HIV-1 infected patient at 500 mg, po bid on day 10 coadministered with 200 mg, po bid zidovudine by LC-MS/MS analysis; type: ADME, organism-based; details: human, in vivo; how it was run: as §2
[7] = Half life in HIV-1 infected patient at 500 mg, po bid on day 1 by LC-MS/MS analysis; type: ADME, organism-based; details: human, in vivo; how it was run: as §2
[8] = Cmax in HIV-1 infected patient at 500 mg, po bid on day 10 coadministered with 200 mg, po bid zidovudine by LC-MS/MS analysis; type: ADME, organism-based; design: dose 500 mg, route oral; details: human, in vivo; how it was run: as §2
[9] = AUC (0 to 12 hrs) in HIV-1 infected patient at 500 mg, po bid on day 10 by LC-MS/MS analysis; type: ADME, organism-based; design: dose 500 mg, time < 12 hr, route oral; details: human, plasma; how it was run: as §2
[10] = Tmax in HIV-1 infected patient at 500 mg, po bid on day 10 by LC-MS/MS analysis; type: ADME, organism-based; details: human, in vivo; how it was run: as §1
[11] = Tmax in HIV-1 infected patient at 500 mg, po bid on day 10 coadministered with 300 mg, po bid zidovudine by LC-MS/MS analysis; type: ADME, organism-based; details: human, in vivo; how it was run: as §1
[12] = Half life in HIV-1 infected patient at 500 mg, po bid on day 10 by LC-MS/MS analysis; type: ADME, organism-based; details: human, in vivo; how it was run: as §2
[13] = Half life in HIV-1 infected patient at 500 mg, po bid on day 10 coadministered with 200 mg, po bid zidovudine by LC-MS/MS analysis; type: ADME, organism-based; details: human, in vivo; how it was run: as §2
[14] = Cmax in HIV-1 infected patient at 500 mg, po bid on day 10 coadministered with 300 mg, po bid zidovudine by LC-MS/MS analysis; type: ADME, organism-based; design: dose 500 mg, route oral; details: human, in vivo; how it was run: as §2
Homo sapiens [15] = experiment: Tmax in HIV-1 infected patient assessed as beta-D-dioxolane guanosine level at 500 mg, po bid on day 1 by LC-MS/MS analysis; type: ADME, organism-based; details: in vivo; how it was run: as §2
Homo sapiens [16] = experiment: Ratio of AUC (0 to 12 hrs) in HIV-1 infected patient at 500 mg, po bid on day 10 coadministered with 300 mg, po bid zidovudine to AUC (0 to 12 hrs) in HIV-1 infected patient at 500 mg, po bid on day 1 coadministered with 300 mg, po bid zidovudine; type: ADME, organism-based; details: in vivo; how it was run: as §2
[17] = AUC (0 to 12 hrs) in HIV-1 infected patient at 500 mg, po bid on day 10 coadministered with 200 mg, po bid zidovudine by LC-MS/MS analysis; type: ADME, organism-based; design: dose 500 mg, time < 12 hr, route oral; details: human, plasma; how it was run: as §2
[18] = AUC (0 to 12 hrs) in HIV-1 infected patient at 500 mg, po bid on day 10 coadministered with 300 mg, po bid zidovudine by LC-MS/MS analysis; type: ADME, organism-based; design: dose 500 mg, time < 12 hr, route oral; details: human, plasma; how it was run: as §2
Homo sapiens [19] = experiment: Ratio of AUC (0 to 12 hrs) in HIV-1 infected patient at 500 mg, po bid on day 10 coadministered with 200 mg, po bid zidovudine to AUC (0 to 12 hrs) in HIV-1 infected patient at 500 mg, po bid on day 1 coadministered with 200 mg, po bid zidovudine; type: ADME, organism-based; details: in vivo; how it was run: as §2
[20] = Cmax in HIV-1 infected patient at 500 mg, po bid on day 10 by LC-MS/MS analysis; type: ADME, organism-based; design: dose 500 mg, route oral; details: human, in vivo; how it was run: as §2
Homo sapiens [21] = experiment: Ratio of AUC (0 to 12 hrs) in HIV-1 infected patient at 500 mg, po bid on day 10 to AUC (0 to 12 hrs) in HIV-1 infected patient at 500 mg, po bid on day 1; type: ADME, organism-based; details: in vivo; how it was run: as §2
[22] = Apparent oral clearance in HIV-1 infected patient at 500 mg, po bid on day 10 coadministered with 300 mg, po bid zidovudine by LC-MS/MS analysis; type: ADME, organism-based; details: human, in vivo; how it was run: as §2
[23] = Drug level in HIV-1 infected patient urine at 200 mg, po bid on day 10 coadministered with 500 mg, po bid amdoxovir by LC-MS/MS analysis; type: ADME, organism-based; details: human, read-out: Drug uptake
How it was run: (§3)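 At steady state (day 10), urine collected over one 12-h dose interval was analyzed by LC-MS/MS for AMDX, DXG, ZDV and ZDV-5′-O-glucuronide. Samples were diluted 100-fold, and the assay was linear from 1 to 500 μg/ml. Results are expressed as percentage of the dose recovered as each analyte (geometric means). Subjects were untreated HIV-1-infected adults.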

[24] = Tmax in HIV-1 infected patient at 200 mg, po bid on day 10 coadministered with 500 mg, po bid amdoxovir by LC-MS/MS analysis; type: ADME, organism-based; details: human, in vivo
How it was run: (§4)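 Untreated Hispanic HIV-infected adults (VL ≥5,000 copies/ml, CD4 ≥200 cells/mm3) dosed orally b.i.d. for 10 days. Methanol extraction with internal standard, then LC-MS/MS for ZDV. Noncompartmental steady-state Tmax reported as geometric mean.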

[25] = Drug level in HIV-1 infected patient urine assessed as zidovudine-5-O-glucoronide level at 200 mg, po bid on day 10 coadministered with 500 mg, po bid amdoxovir by LC-MS/MS analysis; type: ADME, organism-based; details: human, in vivo; how it was run: as §3
[26] = Half life in HIV-1 infected patient at 200 mg, po bid on day 10 coadministered with 500 mg, po bid amdoxovir by LC-MS/MS analysis; type: ADME, organism-based; details: human, in vivo; how it was run: as §2
[27] = Apparent oral clearance in HIV-1 infected patient on day 10 by LC-MS/MS analysis; type: ADME, organism-based; details: human, in vivo; how it was run: as §2
[28] = Drug level in HIV-1 infected patient urine on day 10 by LC-MS/MS analysis; type: ADME; details: human, read-out: Drug uptake; how it was run: as §3
[29] = Apparent oral clearance in HIV-1 infected patient at 300 mg, po bid on day 10 coadministered with 500 mg, po bid amdoxovir by LC-MS/MS analysis; type: ADME, organism-based; details: human, in vivo; how it was run: as §2
[30] = Drug level in HIV-1 infected patient urine on day 10 assessed as zidovudine-5-O-glucoronide level by LC-MS/MS analysis; type: ADME; details: human, in vivo; how it was run: as §3
Homo sapiens [31] = experiment: Ratio of AUC (0 to 12 hrs) in HIV-1 infected patient at 200 mg, po bid on day 10 coadministered with 500 mg, po bid amdoxovir to AUC (0 to 12 hrs) in HIV-1 infected patient at 200 mg, po bid on day 1 coadministered with 500 mg, po bid amdoxovir; type: ADME, organism-based; details: in vivo
How it was run: (§5)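 Untreated Hispanic HIV-infected adults (VL ≥5,000 copies/ml, CD4 ≥200 cells/mm3) dosed orally b.i.d. Plasma sampled 0–12 h after first dose (day 1) and 0–48 h after last dose (day 10) into DCF-containing EDTA tubes, stored −80°C. ZDV measured by validated LC-MS/MS (linear 2–5,000 ng/ml). Noncompartmental analysis assuming extravascular input. Accumulation taken as AUCτ (τ = 12 h) day 10 / AUCτ day 1, as geometric means.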

Homo sapiens [32] = experiment: Ratio of AUC (0 to 12 hrs) in HIV-1 infected patient at 300 mg, po bid on day 10 coadministered with 500 mg, po bid amdoxovir to AUC (0 to 12 hrs) in HIV-1 infected patient at 300 mg, po bid on day 1 coadministered with 500 mg, po bid amdoxovir; type: ADME, organism-based; details: in vivo; how it was run: as §5
[33] = Tmax in HIV-1 infected patient at 300 mg, po bid on day 10 coadministered with 500 mg, po bid amdoxovir by LC-MS/MS analysis; type: ADME, organism-based; details: human, in vivo; how it was run: as §4
[34] = Drug level in HIV-1 infected patient urine at 300 mg, po bid on day 10 coadministered with 500 mg, po bid amdoxovir by LC-MS/MS analysis; type: ADME, organism-based; details: human, read-out: Drug uptake; how it was run: as §3
[35] = Apparent oral clearance in HIV-1 infected patient at 200 mg, po bid on day 10 coadministered with 500 mg, po bid amdoxovir by LC-MS/MS analysis; type: ADME, organism-based; details: human, in vivo; how it was run: as §2
Homo sapiens [36] = species on record: Homo sapiens; experiment: Ratio of AUC (0 to 12 hrs) in HIV-1 infected patient on day 10 to AUC ( 0 to 12 hrs) in HIV-1 infected patient on day 1; type: ADME, organism-based; details: in vivo; how it was run: as §5
[37] = Half life in HIV-1 infected patient on day 10 by LC-MS/MS analysis; type: ADME, organism-based; details: human, in vivo; how it was run: as §2
[38] = Half life in HIV-1 infected patient at 300 mg, po bid on day 10 coadministered with 500 mg, po bid amdoxovir by LC-MS/MS analysis; type: ADME, organism-based; details: human, in vivo; how it was run: as §2
[39] = Drug level in HIV-1 infected patient urine assessed as zidovudine-5-O-glucoronide level at 300 mg, po bid on day 10 coadministered with 500 mg, po bid amdoxovir by LC-MS/MS analysis; type: ADME, organism-based; details: human, in vivo; how it was run: as §3
[40] = Tmax in HIV-1 infected patient on day 10 by LC-MS/MS analysis; type: ADME, organism-based; details: human, in vivo; how it was run: as §4

Tmax [1]: 2.5 h
CL/F [2]: 91.5 mL/min/kg
Cmax [3]: 514 ng/mL
Tmax [4]: 1 h
half-life [5]: 1.1 h
CL/F [6]: 74.7 mL/min/kg
half-life [7]: 1.3 h
Cmax [8]: 649 ng/mL
AUC at 12 h [9]: 1330 ng·h/mL
Tmax [10]: 2 h
Tmax [11]: 2.5 h
half-life [12]: 1.4 h
half-life [13]: 1.7 h
Cmax [14]: 714 ng/mL
Tmax (Homo sapiens [15]): 1 h
Ratio AUC (Homo sapiens [16]): 0.67
AUC at 12 h [17]: 1730 ng·h/mL
AUC at 12 h [18]: 2090 ng·h/mL
Ratio AUC (Homo sapiens [19]): 0.99
Cmax [20]: 499 ng/mL
Ratio AUC (Homo sapiens [21]): 0.95
CL/F [22]: 63.5 mL/min/kg
Compound: Nc1nc(N)c2ncn([C@H]3CO[C@@H](CO)O3)c2n1 [AMDOXOVIR]

dose excreted [23]: 5.88%
Tmax [24]: 0.5 h
Drug uptake [25]: 61.87%
half-life [26]: 2.5 h
CL/F [27]: 23.2 mL/min/kg
dose excreted [28]: 6.24%
CL/F [29]: 30 mL/min/kg
Drug uptake [30]: 61.15%
Ratio AUC (Homo sapiens [31]): 1.04
Ratio AUC (Homo sapiens [32]): 0.86
Tmax [33]: 0.5 h
dose excreted [34]: 6.74%
CL/F [35]: 39 mL/min/kg
Ratio AUC (Homo sapiens [36]): 1.21
half-life [37]: 2.2 h
half-life [38]: 2.4 h
Drug uptake [39]: 62.89%
Tmax [40]: 0.5 h
Compound: Cc1cn([C@H]2C[C@H](N=[N+]=[N-])[C@@H](CO)O2)c(=O)[nH]c1=O [ZIDOVUDINE]
